The values below come from ChEMBL document CHEMBL2069205 (Bioorg Med Chem Lett, 2012).

The structures appear in SMILES notation.

The target of data set [1] is T1, Potassium voltage-gated channel subfamily KQT member 1 (Homo sapiens, UniProt P51787).
T1 sequence (P51787 whole entry): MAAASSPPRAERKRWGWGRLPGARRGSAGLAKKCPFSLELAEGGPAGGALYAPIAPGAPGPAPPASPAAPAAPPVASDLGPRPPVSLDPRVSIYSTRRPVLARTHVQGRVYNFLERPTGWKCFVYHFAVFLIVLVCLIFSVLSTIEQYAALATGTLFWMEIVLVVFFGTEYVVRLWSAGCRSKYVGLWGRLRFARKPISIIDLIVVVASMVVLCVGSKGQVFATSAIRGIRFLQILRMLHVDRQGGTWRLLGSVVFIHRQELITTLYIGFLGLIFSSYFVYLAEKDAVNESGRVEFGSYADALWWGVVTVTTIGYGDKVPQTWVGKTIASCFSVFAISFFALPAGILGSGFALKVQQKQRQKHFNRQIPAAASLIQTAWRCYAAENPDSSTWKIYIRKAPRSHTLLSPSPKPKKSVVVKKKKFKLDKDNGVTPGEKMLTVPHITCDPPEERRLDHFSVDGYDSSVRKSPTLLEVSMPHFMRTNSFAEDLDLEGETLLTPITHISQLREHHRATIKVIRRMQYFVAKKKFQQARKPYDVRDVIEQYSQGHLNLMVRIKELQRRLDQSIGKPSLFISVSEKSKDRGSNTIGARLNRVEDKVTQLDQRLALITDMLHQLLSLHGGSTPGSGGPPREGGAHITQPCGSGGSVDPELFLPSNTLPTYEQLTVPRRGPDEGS
Put plainly: Activation of Kv7.1 channel expressed in CHO cells assessed as depolarization-induced […] after 3 mins by patch clamp assay. It counts as cell-based. The method, boiled down:
(§1)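 CHO cells stably expressing KCNQ1 were run by perforated (amphotericin B, 50 µg/ml) population patch clamp in pH 7.4 HEPES extracellular solution. Cells were held at −80 mV and stepped to +40 mV for 2000 ms. Current at the end of the step was taken before and after 3 min of compound, as percent change. Wells needed >30 MΩ seal and 0.6–0.8 nA minimum current. EC50s came from 8-point, threefold dilutions in duplicate.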

Data set [2] concerns the target T1, Potassium voltage-gated channel subfamily KQT member 1. Kind of data set: Activation of Kv7.1 channel expressed in CHO cells assessed as depolarization-induced […] after 3 mins by patch clamp assay relative to control. It counts as cell-based. The following applies: 0.05 h, read-out: %max. The method, boiled down: as §1
A short description of data set [3]: Intrinsic clearance in human liver microsomes. It counts as ADME, Microsome. Conditions: read-out: CLH; call rule not given here. The gist of the method:
(§2)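 Intrinsic clearance was measured in hepatic microsomes, and the data were used to predict hepatic clearance (CL_HEP).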

Data set [4] relates to Liver microsomes. Kind of data set: Drug metabolism in human liver microsomes assessed as tolyl-oxidation by mass spectrophotometry. It counts as ADME, Microsome. The method, boiled down:
(§3)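 In vitro biotransformation in liver microsomes was examined, with primary metabolic pathways identified by mass spectrometry.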

Data set [5] deals with T2, Potassium voltage-gated channel subfamily KQT member 4 (Homo sapiens, UniProt P56696).
T2 sequence (P56696 whole entry): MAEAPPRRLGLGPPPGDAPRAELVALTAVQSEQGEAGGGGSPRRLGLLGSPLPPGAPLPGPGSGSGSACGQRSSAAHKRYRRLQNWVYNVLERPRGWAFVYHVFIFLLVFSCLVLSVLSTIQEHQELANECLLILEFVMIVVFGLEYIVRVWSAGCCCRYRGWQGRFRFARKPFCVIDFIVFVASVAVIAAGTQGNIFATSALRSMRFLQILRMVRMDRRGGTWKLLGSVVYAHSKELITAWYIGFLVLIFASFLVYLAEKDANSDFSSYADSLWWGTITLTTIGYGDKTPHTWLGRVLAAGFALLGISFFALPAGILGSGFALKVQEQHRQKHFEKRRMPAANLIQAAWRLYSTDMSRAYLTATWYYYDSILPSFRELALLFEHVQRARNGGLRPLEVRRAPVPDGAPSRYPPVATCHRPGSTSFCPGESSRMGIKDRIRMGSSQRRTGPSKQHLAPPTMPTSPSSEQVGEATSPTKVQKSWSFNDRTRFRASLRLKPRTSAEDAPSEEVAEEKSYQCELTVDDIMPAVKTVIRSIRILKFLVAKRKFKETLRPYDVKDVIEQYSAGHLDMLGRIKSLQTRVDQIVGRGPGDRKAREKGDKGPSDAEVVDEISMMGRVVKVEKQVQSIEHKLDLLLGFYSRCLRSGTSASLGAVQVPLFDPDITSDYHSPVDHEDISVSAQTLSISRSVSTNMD
Put plainly: Activation of KCNQ4 channel expressed in CHO cells assessed as depolarization-induced […] after 3 mins by patch clamp assay relative to control. It counts as cell-based. The gist of the method: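 KCNQ4-expressing CHO cells were measured on the same perforated population patch-clamp platform. Cells were held at −70 mV and depolarized to +40 mV, with step current measured at +40 mV before and after 3 min of compound. Effect was calculated as percent change from the pre-compound current in the same well. The 8-point, threefold concentration series was run in duplicate.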

Data set [6] has as its target T3, Adenosine receptor A3 (Homo sapiens) (UniProt P0DMS8).
T3 sequence (whole entry): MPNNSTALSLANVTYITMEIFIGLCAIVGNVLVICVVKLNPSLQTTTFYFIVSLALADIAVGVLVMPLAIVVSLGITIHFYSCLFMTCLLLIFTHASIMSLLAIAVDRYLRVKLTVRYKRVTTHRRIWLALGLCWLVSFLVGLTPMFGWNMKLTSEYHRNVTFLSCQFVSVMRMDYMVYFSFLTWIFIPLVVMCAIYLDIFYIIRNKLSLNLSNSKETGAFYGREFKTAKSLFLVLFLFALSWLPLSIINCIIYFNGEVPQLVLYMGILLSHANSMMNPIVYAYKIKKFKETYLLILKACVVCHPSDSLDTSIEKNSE
Put plainly: Inhibition of human adenosine A3 receptor at 10 uM. The method, boiled down: (§4)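 The Lead Profiling binding panel (68 GPCRs, ion channels and transporters) was run at a single point, reading percent inhibition.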

Data set [7] addresses Potassium voltage-gated channel subfamily KQT member 2 (Homo sapiens, UniProt O43526). Kind of data set: Activation of KCNQ2 channel expressed in CHO cells assessed as depolarization-induced […] after 3 mins by patch clamp assay relative to control. It counts as cell-based.
In data set [8] the test system is Plasma. Kind of data set: Fraction unbound in rat plasma. It counts as ADME, cell-free. The method, boiled down:
(§5)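 Plasma protein binding was measured by rapid equilibrium dialysis, giving the unbound fraction.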

For data set [9], the target named is Sodium-dependent dopamine transporter (Homo sapiens) (UniProt Q01959). Put plainly: Inhibition of human DAT at 10 uM. The method, boiled down:
as §4

Data set [10] deals with Liver microsomes. Kind of data set: Drug metabolism in rat liver microsomes assessed as tolyl-oxidation by mass spectrophotometry. It counts as ADME, Microsome. The method, boiled down: as §3
In data set [11] the test system is Liver microsomes. Kind of data set: Drug metabolism in rat liver microsomes assessed as methoxy-O-demethylation by mass spectrophotometry. It counts as ADME, Microsome. The gist of the method: as §3
The target of data set [12] is Cannabinoid receptor 1 (Homo sapiens) (UniProt P21554). Kind of data set: Inhibition of human CB1 receptor at 10 uM. The gist of the method: as §4
Chain of Cannabinoid receptor 1 (Homo sapiens) (P21554 whole entry): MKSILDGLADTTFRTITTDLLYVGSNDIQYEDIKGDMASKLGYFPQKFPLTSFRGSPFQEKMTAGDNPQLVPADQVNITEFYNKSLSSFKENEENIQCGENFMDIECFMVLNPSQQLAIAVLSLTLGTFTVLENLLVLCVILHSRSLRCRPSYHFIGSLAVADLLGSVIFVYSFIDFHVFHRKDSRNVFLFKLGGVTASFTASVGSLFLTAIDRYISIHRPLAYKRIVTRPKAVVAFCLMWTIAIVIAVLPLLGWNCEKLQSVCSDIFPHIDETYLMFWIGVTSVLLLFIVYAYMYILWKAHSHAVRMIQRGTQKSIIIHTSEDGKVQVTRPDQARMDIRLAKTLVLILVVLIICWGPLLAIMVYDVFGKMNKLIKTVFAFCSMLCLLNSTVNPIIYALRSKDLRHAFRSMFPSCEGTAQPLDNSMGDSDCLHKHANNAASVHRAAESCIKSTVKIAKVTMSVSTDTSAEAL
A short description of data set [13]: Intrinsic clearance in rat liver microsomes. It counts as ADME, Microsome. Conditions: read-out: CLH. The gist of the method:
as §2

Data set [14] relates to Liver microsomes. Kind of data set: Drug metabolism in human liver microsomes assessed as methoxy-O-demethylation by mass spectrophotometry. It counts as ADME, Microsome. The gist of the method: as §3
The target in data set [15] is 5-hydroxytryptamine receptor 2B (Homo sapiens) (UniProt P41595). Put plainly: Inhibition of human 5HT2B receptor at 10 uM. The method, boiled down:
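Commercial lead-profiling binding panel of up to 68 GPCRs, ion channels and transporters; percent inhibition measured at a single concentration of 10 µM.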

In data set [16] the test system is Plasma. Kind of data set: Fraction unbound in human plasma. It counts as ADME, cell-free. The method, boiled down:
as §5

Chain of Sodium-dependent dopamine transporter (Homo sapiens) (Q01959 whole entry): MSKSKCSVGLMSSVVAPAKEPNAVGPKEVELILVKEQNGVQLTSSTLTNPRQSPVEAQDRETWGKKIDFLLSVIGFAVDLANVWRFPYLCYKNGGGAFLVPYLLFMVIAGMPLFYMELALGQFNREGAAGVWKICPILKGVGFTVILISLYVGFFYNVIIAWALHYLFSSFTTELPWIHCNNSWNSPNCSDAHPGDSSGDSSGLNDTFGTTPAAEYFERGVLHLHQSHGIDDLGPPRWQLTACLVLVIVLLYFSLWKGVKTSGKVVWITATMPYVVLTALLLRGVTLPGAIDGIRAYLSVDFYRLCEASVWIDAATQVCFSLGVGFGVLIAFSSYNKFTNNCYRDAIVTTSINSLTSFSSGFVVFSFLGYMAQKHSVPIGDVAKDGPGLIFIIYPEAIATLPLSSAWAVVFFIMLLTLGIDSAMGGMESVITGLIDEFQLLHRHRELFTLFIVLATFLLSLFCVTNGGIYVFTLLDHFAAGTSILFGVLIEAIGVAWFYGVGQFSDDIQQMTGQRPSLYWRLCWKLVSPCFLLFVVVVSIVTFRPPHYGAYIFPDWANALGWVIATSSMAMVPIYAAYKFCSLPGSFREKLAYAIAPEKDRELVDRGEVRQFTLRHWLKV
Chain of Potassium voltage-gated channel subfamily KQT member 2 (O43526 whole entry): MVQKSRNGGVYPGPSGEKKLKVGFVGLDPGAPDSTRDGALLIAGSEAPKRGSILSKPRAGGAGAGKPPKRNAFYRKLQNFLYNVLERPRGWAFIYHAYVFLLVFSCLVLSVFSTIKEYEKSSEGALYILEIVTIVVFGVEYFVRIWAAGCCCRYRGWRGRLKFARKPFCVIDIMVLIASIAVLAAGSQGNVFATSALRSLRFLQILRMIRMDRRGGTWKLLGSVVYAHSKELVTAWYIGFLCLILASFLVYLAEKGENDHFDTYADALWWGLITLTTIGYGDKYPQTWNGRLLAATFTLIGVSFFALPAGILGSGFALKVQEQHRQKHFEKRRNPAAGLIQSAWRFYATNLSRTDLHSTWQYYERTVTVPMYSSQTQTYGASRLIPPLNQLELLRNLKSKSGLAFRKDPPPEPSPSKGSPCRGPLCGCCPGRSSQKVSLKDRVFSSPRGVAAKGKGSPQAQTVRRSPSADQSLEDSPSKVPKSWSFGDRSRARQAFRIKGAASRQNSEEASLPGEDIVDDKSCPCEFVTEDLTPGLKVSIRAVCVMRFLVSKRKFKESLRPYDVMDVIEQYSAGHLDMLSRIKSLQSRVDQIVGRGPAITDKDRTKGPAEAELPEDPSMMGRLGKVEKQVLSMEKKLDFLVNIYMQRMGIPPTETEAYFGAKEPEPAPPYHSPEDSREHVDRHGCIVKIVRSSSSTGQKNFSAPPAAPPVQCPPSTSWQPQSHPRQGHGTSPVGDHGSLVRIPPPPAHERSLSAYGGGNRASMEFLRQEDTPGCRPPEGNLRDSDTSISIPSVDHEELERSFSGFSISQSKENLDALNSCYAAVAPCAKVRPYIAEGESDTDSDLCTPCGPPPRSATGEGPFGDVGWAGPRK
Chain of 5-hydroxytryptamine receptor 2B (Homo sapiens) (P41595 whole entry): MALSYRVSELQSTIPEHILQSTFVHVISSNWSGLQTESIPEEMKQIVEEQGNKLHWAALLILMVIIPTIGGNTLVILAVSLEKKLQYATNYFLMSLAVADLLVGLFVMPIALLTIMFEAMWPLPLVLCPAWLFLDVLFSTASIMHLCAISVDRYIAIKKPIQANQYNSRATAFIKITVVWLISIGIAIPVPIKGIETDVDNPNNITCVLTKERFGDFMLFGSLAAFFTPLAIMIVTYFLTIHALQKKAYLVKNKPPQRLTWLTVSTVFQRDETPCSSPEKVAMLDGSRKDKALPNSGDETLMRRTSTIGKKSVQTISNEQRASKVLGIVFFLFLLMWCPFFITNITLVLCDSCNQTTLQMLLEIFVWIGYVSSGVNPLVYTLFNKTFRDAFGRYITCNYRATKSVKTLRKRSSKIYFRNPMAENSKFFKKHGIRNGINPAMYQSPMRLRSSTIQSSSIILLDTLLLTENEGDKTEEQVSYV

With `COc1ccc(-c2csc(NC(=O)[C@H]3CCCCN3S(=O)(=O)c3ccc4c(c3)OCO4)n2)cc1`, in [1], the EC50 was 0.78 µM. Also, the Emax in data set [2] worked out at 178%.

For `COc1ccc(-c2csc(NC(=O)[C@H]3CCCCN3S(=O)(=O)c3ccc(C)cc3)n2)cc1`, the CLint scaled in data set [3] came to 18 mL/min/kg; in [13], 64.7 mL/min/kg. In addition, the Drug metabolism result with Liver microsomes [4], in the data set with Liver microsomes [10], in the data set with Liver microsomes [11] and with Liver microsomes [14] was “Active” in each case. Also, the EC50 in data set [5] and in data set [7] was over 30 µM each time. In addition, the inhibition was determined as 73% in data set [6], 54% in data set [9], 97% in data set [12] and 66% in [15]. For the same compound, the values for the Fu in the data set on Plasma [8] and in the data set with Plasma [16] were 0.7% and 0.6%, respectively.

As for `O=C(Nc1nc(-c2ccc(OC(F)(F)F)cc2)cs1)[C@H]1CCCCN1S(=O)(=O)c1ccc(OC(F)(F)F)cc1`, the CLint scaled in data set [3] was found to be 7.9 mL/min/kg; in data set [13], 20.6 mL/min/kg. For the same compound, in data set [1] (human, cho, 0.05 h), the Activity entry was “Not Active”.

With `COc1ccc(-c2csc(NC(=O)C3CCCCN3S(=O)(=O)c3ccccc3)n2)cc1` (racemic), the EC50 in data set [1] worked out at 1.69 µM. Further, the Emax in [2] came to 285%.

In the case of `COc1ccc(-c2csc(NC(=O)[C@@H]3CCCCN3S(=O)(=O)c3ccccc3)n2)cc1`, the EC50 in data set [1] is over 30 µM.

Take `COc1ccc(-c2csc(NC(=O)[C@H]3CCCCN3S(=O)(=O)c3ccccc3)n2)cc1`: the EC50 in data set [1] is 1.47 µM. Further, in data set [2], the Emax is 359%.
